The record followed here is ChEMBL document CHEMBL1141593, “Acylpyrogallols as inhibitors of antiapoptotic Bcl-2 proteins” (J Med Chem, 2008).

Assay [1] has as its system MDA-MB-231. Nature of the assay: Growth inhibition of human MDA-MB-231 2LMP cells after 4 days by WST-8 based assay. The assay is classed as functional, cell-based. The note with it: MDA-MB-231, 96 h. In a few lines:
(§1)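 Cells grown with compound for 4 days, then cell growth read by WST-based assay; IC50 values. Both lines express high levels of Bcl-2, Bcl-xL and Mcl-1.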

In assay [2] the test system is PC-3. Nature of the assay: Growth inhibition of human PC3 cells after 4 days by WST-8 based assay. The assay is classed as functional, cell-based. The conditions noted are these: PC-3, 96 h. In a few lines:
as §1
In general terms: Tetrazolium dyes change colour on reduction, which living cells bring about.

Assay [3] has as its target Apoptosis regulator Bcl-2 (Homo sapiens, UniProt P10415). Nature of the assay: Inhibition of human Bcl-2 protein by ELISA. An outline of the steps:
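ELISA competitive binding to Bcl-2 using a biotinylated Bim peptide as competitor; IC50 values.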

The target in assay [4] is Induced myeloid leukemia cell differentiation protein Mcl-1 (Homo sapiens, UniProt Q07820). Nature of the assay: Inhibition of human Mcl-1 protein by fluorescence polarization assay. An outline of the steps: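 Mcl-1 binding by fluorescence-polarization competition assay; Ki values.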
For orientation: Fluorescence polarisation rises when a labelled molecule tumbles more slowly, as on binding a larger partner.

The test system of assay [5] is PC-3. Nature of the assay: Induction of apoptosis in human PC3 cells by annexin-5/propidium iodide assay. The assay is classed as functional, cell-based. In a few lines:
(§2)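 Four-day exposure, then apoptosis measured by annexin-V/propidium iodide staining and flow cytometry.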

The subject of assay [6] is MDA-MB-231. Nature of the assay: Induction of apoptosis in human MDA-MB-231 2LMP cells by annexin-5/propidium iodide assay. The format is functional, cell-based. An outline of the steps: as §2
For assay [7], the system named is PC-3. Nature of the assay: Induction of apoptosis in human PC3 cells assessed as Cell viability after 4 days by trypan blue exclusion assay. The assay is classed as functional, cell-based.
For assay [8], the system named is MDA-MB-231. Nature of the assay: Induction of apoptosis in human MDA-MB-231 2LMP cells assessed as cell viability by trypan blue exclusion assay. The format is functional, cell-based. The conditions noted are these: TDE = time-dependent effect.
For assay [9], the system named is PC-3. Nature of the assay: Induction of apoptosis in human PC3 cells assessed as cell viability by trypan blue exclusion assay. The format is functional, cell-based. The conditions noted are these: TDE = time-dependent effect.
Assay [10] deals with MDA-MB-231. Nature of the assay: Induction of apoptosis in human MDA-MB-231 2LMP cells assessed as cell viability at 1 uM after 4 days by trypan blue exclusion assay. The format is functional. The note with it: MDA-MB-231, 96 h, read-out: Activity. An outline of the steps: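 Cell death scored by trypan blue exclusion after 4 days of exposure at 0.3, 1 and 3 µM; percentage of dead cells reported with ± error.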

Activity calls are given as the source filed them. No cut-off for these calls is given here.

As a reminder, the IC50 is the concentration that inhibits the measured activity by half. Read a high IC50 as weaker potency in that assay. Broadly, the Ki is a dissociation constant, usually derived from enzyme kinetics or from competition with a known ligand. The low end stands for a stronger hold on the target, the high end for a looser hold on the target.

Sequence of Induced myeloid leukemia cell differentiation protein Mcl-1 (Q07820 whole entry): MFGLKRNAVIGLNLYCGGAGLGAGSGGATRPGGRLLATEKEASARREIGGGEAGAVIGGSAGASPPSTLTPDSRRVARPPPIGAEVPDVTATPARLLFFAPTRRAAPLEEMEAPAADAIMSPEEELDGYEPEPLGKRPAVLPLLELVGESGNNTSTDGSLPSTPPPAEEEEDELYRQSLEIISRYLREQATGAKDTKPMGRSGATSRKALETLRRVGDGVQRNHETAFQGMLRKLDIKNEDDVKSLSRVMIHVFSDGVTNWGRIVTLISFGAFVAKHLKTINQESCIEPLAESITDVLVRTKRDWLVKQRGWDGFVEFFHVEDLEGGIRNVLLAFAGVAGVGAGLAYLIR
Sequence of Apoptosis regulator Bcl-2 (P10415 whole entry): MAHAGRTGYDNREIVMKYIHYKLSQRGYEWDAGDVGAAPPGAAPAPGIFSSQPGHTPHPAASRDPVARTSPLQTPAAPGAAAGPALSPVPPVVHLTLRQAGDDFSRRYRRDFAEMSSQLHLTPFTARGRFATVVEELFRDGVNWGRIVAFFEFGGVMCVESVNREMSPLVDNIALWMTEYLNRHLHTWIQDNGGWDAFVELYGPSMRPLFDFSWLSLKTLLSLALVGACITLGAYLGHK

Take `CC(C)c1cc(C(=O)c2ccccc2)c(O)c(O)c1O`: the IC50 in the assay on MDA-MB-231 [1] came to 30700 nM; in the assay on PC-3 [2], 39300 nM; in [3], 41600 nM; in assay [4], 36500 nM. The compound also gave a Ki in assay [4] of 4600 nM.

For `CC(C)C(=O)c1cc(C(=O)c2ccc(Oc3ccccc3)cc2)c(O)c(O)c1O`, the concentration for half-maximal inhibition (IC50) was determined as 4500 nM in the assay on MDA-MB-231 [1], 5700 nM with PC-3 [2], 2600 nM in [3] and 2670 nM in [4]. The Ki in assay [4] turned out to be 340 nM.

On to `O=C(c1ccc(Oc2ccccc2)cc1)c1cc(C(=O)c2nc3ccccc3s2)c(O)c(O)c1O`, for which the IC50 with MDA-MB-231 [1] stood at 120 nM; with PC-3 [2], 260 nM; in assay [3], 170 nM; in assay [4], 310 nM. The result in the assay with PC-3 [5] and with MDA-MB-231 [6] was Active. In addition, the Activity entry in the assay with PC-3 [7] was “Dose-dependent effect”; with MDA-MB-231 [8] it was “tde”; in the assay with PC-3 [9], “tde”. In addition, the viability at 1 µM in the assay on MDA-MB-231 [10] was 58%. Further, in assay [4], affinity was put at a Ki of 37 nM.

As to `Cc1cc2c(C(C)C)c(O)c(O)c(C=O)c2c(O)c1-c1c(C)cc2c(C(C)C)c(O)c(O)c(C=O)c2c1O` [GOSSYPOL], the IC50 with MDA-MB-231 [1] was 3700 nM; in the assay with PC-3 [2], 2500 nM.

Regarding `CC(C)c1cc(C(=O)c2ccc(Oc3ccccc3)cc2)c(O)c(O)c1O`, the IC50 in the assay with MDA-MB-231 [1] is 12900 nM; in the assay on PC-3 [2], 12400 nM; in assay [3], 3400 nM; in [4], 3060 nM. Also, the inhibitory constant (Ki) in assay [4] turned out to be 380 nM.

As to `O=C(c1ccc(Oc2ccccc2)cc1)c1cc(C(=O)c2cccc3ccccc23)c(O)c(O)c1O`, the IC50 with MDA-MB-231 [1] came out at 290 nM; in the assay on PC-3 [2] it was 550 nM; in assay [3], 290 nM; in assay [4] it was 1200 nM. Also, in assay [4], the affinity, expressed as Ki, was 150 nM.
